# Screening results: PubChem, several laboratories
# ABCB6 inh MLPCN: blocks the human ABCB6 transporter; Q9NP58; K562-ABCB6 porphyrin accumulation, flow cytometry, 1 h; active compounds read low; fluorescence ratio to DMSO, % at 10 µM; hit rate 0.19% among 360,000;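 active means fluorescence ratio to DMSO below 75%, the collection mean minus 3 SD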;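 further: signal is porphyrin accumulated inside mitochondria; 100% equals median channel fluorescence of DMSO control wells; lower ratio means ABCB6 inhibition with less porphyrin fluorescence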
# AHR act: activates the human aryl hydrocarbon receptor; activation, % at 5 µM; hit rate 2.5% among 320,000; AHR-responsive luciferase reporter cells, luminescence; P35869; in the data active means activation above about 47%;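 further: 0% = vehicle wells and 100% = reference agonist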
# Target sequence (P35869 whole entry, looked up): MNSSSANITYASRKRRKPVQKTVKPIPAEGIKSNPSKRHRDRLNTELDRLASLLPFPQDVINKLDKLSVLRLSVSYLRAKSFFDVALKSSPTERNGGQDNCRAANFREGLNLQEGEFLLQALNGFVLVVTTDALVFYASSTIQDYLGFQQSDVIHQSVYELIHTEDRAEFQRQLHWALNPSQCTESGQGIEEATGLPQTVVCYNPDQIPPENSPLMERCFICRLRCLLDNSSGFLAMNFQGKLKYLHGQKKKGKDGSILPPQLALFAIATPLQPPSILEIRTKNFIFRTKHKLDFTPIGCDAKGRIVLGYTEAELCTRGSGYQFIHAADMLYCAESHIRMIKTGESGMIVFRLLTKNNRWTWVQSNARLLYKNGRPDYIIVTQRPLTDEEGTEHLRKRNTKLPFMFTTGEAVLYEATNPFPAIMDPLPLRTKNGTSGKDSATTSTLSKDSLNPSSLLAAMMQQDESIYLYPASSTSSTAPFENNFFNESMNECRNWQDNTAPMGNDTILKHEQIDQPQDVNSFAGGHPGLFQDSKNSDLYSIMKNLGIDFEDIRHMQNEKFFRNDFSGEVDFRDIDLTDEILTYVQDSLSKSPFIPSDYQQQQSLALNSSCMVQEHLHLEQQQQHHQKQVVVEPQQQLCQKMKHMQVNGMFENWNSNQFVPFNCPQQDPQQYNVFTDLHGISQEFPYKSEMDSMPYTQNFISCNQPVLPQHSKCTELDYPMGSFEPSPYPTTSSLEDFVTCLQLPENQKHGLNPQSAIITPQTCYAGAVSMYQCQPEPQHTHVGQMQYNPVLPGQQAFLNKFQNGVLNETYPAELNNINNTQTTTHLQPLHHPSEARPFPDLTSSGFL
# SR-BI DiI inh: blocks mouse SR-BI lipid uptake from DiI-HDL | Q61009 | ldlA[mSR-BI] CHO cells, DiI-HDL uptake fluorescence, 3 h | hit rate 0.96% among 320,000 | inhibition, % at 12.5 µM | AID 488896;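 active means mean replicate inhibition of at least 70% and a set share of replicates each scoring 70 or more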;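 further: 0% = median of neutral control wells and 100% = median of positive control wells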
# GAA850 FXN act: increases GAA850 frataxin promoter reporter activity; HEK293 lucGAA850 FXN promoter luciferase reporter, 24 h; percent of 10 µM SAHA response; activation, % at 6 µM; hit rate 0.56% among 360,000; AID 540364;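 active means activation above the average of all compounds screened plus 3 SD, cutoff fixed separately per campaign, cut at about 7.5% in these data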;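 further: 0% = DMSO wells and 100% = 10 µM SAHA wells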
# SR-BI uptake up: SR-BI HDL lipid transfer activation; CHO ldlA[mSR-BI] cells, DiI-HDL uptake fluorescence, 3 h; 100 = double the neutral-control signal; activation, % at 12.5 µM; hit rate 0.096% among 320,000;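 active means mean replicate activation of at least 60% and every replicate at or above 60%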;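 further: 0% = median plate neutral-control signal and 100% = twice that signal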
#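 system = CHO ldlA[mSR-BI] cells, LDL receptor-null, SR-BI overexpressing | medium = Ham's F12 with 0.5% BSA, HEPES 25 mM, pH 7.4 | probe or stimulus = DiI-HDL 10 µg/mL | compound dosing = single-point compound dose | incubation = compound exposure 3 h, 37 °C | technique = DiI fluorescence, bottom read | read-out = cell-associated DiI fluorescence as measure of HDL uptake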
# HIF activator: HIF pathway transcriptional activation | activation, % at 7.5 µM (by protocol) | AID 1910 | U2OS HRE-luciferase reporter, luminescence; normalized: DMSO 0%, desferrioxamine 100% | hit rate 0.32% among 300,000;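 active means mean activation of at least 10% of the iron chelator positive control signal, with at least half of replicates also reaching 10%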
# GAA30 counter: counter-screen for GAA850 frataxin promoter activators: GAA30 promoter activation; HEK293 lucGAA30 FXN promoter luciferase, 24 h; DMSO = 0%, 5 µM ipriflavone = 100%; activation, % at 6 µM; hit rate 66% among 1,900; AID 588350; shares compounds with GAA850 FXN act;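 active means mean activation above the mean of solvent-only control wells plus 3 SD, cut at about 22% in these data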;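 further: counterscreen of GAA850 promoter hits where activity marks nonselective or luminescence artifacts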
# GAA850 confirm: GAA850 FXN promoter activation confirmation | shares compounds with GAA850 FXN act | HEK293 lucGAA850 FXN promoter luciferase reporter, 24 h; 100% = activation by SAHA | AID 588351 | hit rate 86% among 1,900 | activation, % at 6 µM;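 active means mean activation above a set limit taken from the primary screen, cut at about 8% in these data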;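 further: 0% = DMSO wells and 100% = 10 µM SAHA wells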
# Numbers without * were called inactive; x = not tested or not shown. Shown are actives, neighbours in structure and some others; about 3.9% of the full set was active somewhere.
SMILES,ABCB6 inh MLPCN,AHR act,SR-BI DiI inh,GAA850 FXN act,SR-BI uptake up,HIF activator,GAA30 counter,GAA850 confirm
CC(=O)Nc1c2c(nn1-c1ccccc1)CSC2,105,2,-16,2,16,0,x,x
Cc1ccc(NC(=S)NNC(=S)Nc2ccc(C)cc2)cc1,95,x,10,-1,-10,x,x,x
CCc1ccc(C(=O)N2CCCN(C)CC2)s1,90,5,-19,0,19,0,x,x
Cc1ccc(CN(CC(=O)NCc2ccc3c(c2)OCO3)C(=O)c2csnn2)cc1,88,0,x,4,x,0,x,x
COc1ccc(C(=O)/C=C/Sc2nc3ccccc3o2)cc1,93,2,-11,9.8*,11,3,5,5
CCOc1ccc(Oc2ccc(-c3nnc(-c4ccccc4)o3)cc2[N+](=O)[O-])cc1,88,5,12,-1,-12,-42,x,x
CCCCc1ccc(NC(=O)CC(C)(C)C)cc1,105,15,-14,7.8*,14,3,108*,38*
COc1ccccc1N=Nc1nc(-c2ccccc2)c(-c2ccccc2)[nH]1,108,-2,67,-2,-67,1,x,x
Cc1cc(OC(C)C(=O)N(Cc2ccco2)C2CCS(=O)(=O)C2)ccc1Cl (centres undefined),104,0,-18,12*,18,0,9,5
Nc1c(C=C2C=CC(=O)C=C2)c(=O)nc2snc(SCc3ccccc3)n12,99,9,x,7.7*,x,1,59*,15*
COc1ccccc1N1CCN(S(=O)(=O)CCNC(=O)C2CC(=O)N(c3ccccc3)C2)CC1 (centres undefined),95,1,2,3,-2,0,x,x
CCOc1ccccc1NC(=O)Nc1cccc(NC(C)=O)c1,97,18,x,-5,x,0,x,x
CCOC(=O)c1c(NC(=O)CSc2n[nH]c(-c3ccco3)n2)sc(C)c1C,98,3,-18,0,18,0,x,x
CC(=O)c1cc2c(C)c(C(=O)c3ccccc3)oc2cc1O,105,12,10,8.8*,-10,-1,122*,39*
CCC(C)Nc1nc(-c2c[nH]c3ccccc23)cs1 (centres undefined),120,37,15,2,-15,1,x,x
Cc1ccc(-c2nc(NCc3cccnc3)c3ccccc3n2)cc1,91,22,27,7.7*,-27,0,30*,13*
CC(C)c1ccc(NC(=O)NN2CCOCC2)cc1,94,18,9,8.0*,-9,2,85*,33*
Nc1ccc2cc3[nH]c4cc(N)ccc4c3nc2c1,x,x,-5,12*,5,x,-84,1
O=C(CSc1nnc(NC(=O)C2CCC2)s1)Nc1ccc(N2CCOCC2)cc1,96,6,22,0,-22,0,x,x
O=C(Cc1nc2ccccc2[nH]c1=O)c1ccccc1,447,x,33,8.8*,-33,5,140*,53*
COc1ccccc1-c1ccc2c(c1)C(C)(Cc1ccc(F)c(Cl)c1)C(=O)N2 (centres undefined),95,x,x,13*,x,x,9,8.5*
CN=c1scc(-c2ccc(F)cc2)n1/N=C/c1ccc(O)c(O)c1,94,x,78*,9.3*,-78,x,34*,14*
COc1ccc(CNc2ncnc3cc(Cl)ccc23)cc1OC,95,x,-13,-1,13,-1,x,x
Cn1cnnc1Sc1ccc(/C=C(\CCC(=O)O)c2nc3ccccc3s2)cc1[N+](=O)[O-],105,1,-5,0,5,-1,x,x
N#Cc1c(-c2ccccc2)cc(C2CC2)nc1N,92,10,-3,8.3*,3,-1,13,9.5*
SMILES,ABCB6 inh MLPCN,AHR act,SR-BI DiI inh,GAA850 FXN act,SR-BI uptake up,HIF activator,GAA30 counter,GAA850 confirm
O=C(Nc1ccccc1C(=O)NC(Cc1ccccc1)C(=O)NC1CCCCC1)c1ccccc1 (centres undefined),101,-2,11,7.7*,-11,-1,15,6
CCN(CC)C(=O)c1cc(-c2ccc(Br)cc2)on1,104,-8,8,8.0*,-8,3,111*,40*
COCCCNC(=S)NNC(=O)c1ccccn1,101,2,-5,1,5,5,x,x
Cc1ccc(NC(=O)CSc2nn(-c3ccc(Cl)cc3)c(=S)s2)cc1S(=O)(=O)N(C)C,100,3,x,10*,x,-1,6,6
CCOC(=O)c1c(C)nc2c3ccccc3ccn12,86,75*,-16,8.1*,16,1,118*,44*
CC(C)c1nc(SCC(=O)N2CCc3ccccc32)n[nH]1,89,0,-25,4,25,0,x,x
CN1C(=O)C2(OCC(C)([N+](=O)[O-])CO2)c2ccccc21 (centres undefined),99,1,4,2,-4,0,x,x
CCCCNC(=O)N(O)C1N(/N=C/c2ccccc2F)C(=S)SC1(C)C (centres undefined),100,1,16,8.4*,-16,-1,26*,7
Cn1c(CS(=O)Cc2c(Cl)cccc2Cl)nnc1SCc1c(Cl)cccc1Cl (centres undefined),96,-11,70,10*,-70,0,25*,9.3*
COc1ccc(/C=C(/C(=O)c2cccs2)N2C=CC=CC2=C(C#N)C#N)cc1,97,x,38,14*,-38,2,-1,22*
O=C(N/N=C/c1ccccn1)c1cccc([N+](=O)[O-])c1,100,2,-8,9.2*,8,5,-38,7
Cc1cc(N2C(=O)C(O)=C(C(=O)c3cc4ccccc4o3)C2c2cccc(Br)c2)no1 (centres undefined),111,4,1,0,-1,2,x,x
CCCCOc1ccc(-c2ncc(C(=O)O)c(C)n2)cc1,95,32,-6,2,6,1,x,x
Cc1ccc(C(=O)N=c2sccn2C)cc1S(=O)(=O)N1CCOCC1,94,16,18,3,-18,0,x,x
Cc1ccc(-n2c(N)cc(=O)nc2SCC(=O)NC2CCCCC2)cc1C,94,9,-3,3,3,0,x,x
COc1cc2ccccc2cc1C(=O)Nc1ccccc1Cl,91,53*,50,8.2*,-50,5,121*,39*
